Experimental data published in ChEMBL document CHEMBL1138570, “2-Acylhydrazino-5-arylpyrrole derivatives: synthesis and antifungal activity evaluation” (Eur J Med Chem, 2009).
In brackets after ≈: the same amount, converted by molar mass.

Assays:
Assay type in all cases: functional
Candida parapsilosis [1] = experiment: Antimicrobial activity against Candida parapsilosis after 72 hrs by broth microdilution method; conditions: Lodderomyces parapsilosis
Outline: (§1)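 MFC: after MIC reading, a sample from each well was plated on Sabouraud dextrose agar and incubated 72 h at 35 °C. MFC was taken as the minimum concentration killing >99% of the original inoculum. The MIC step was NCCLS broth microdilution in MOPS-buffered RPMI 1640 (pH 7.0), with 2 ×10⁴ cells/mL, overnight at 35 °C.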

Pichia kudriavzevii [2] = experiment: Antimicrobial activity against Candida krusei by broth microdilution method
Outline: (§2)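 MIC by NCCLS broth microdilution. Medium was RPMI 1640 with L-glutamine, buffered with 0.165 M MOPS at pH 7.0. Twofold drug dilutions ran 0.008–200 mg/L. Inoculum was set spectrophotometrically to 10⁶ CFU/mL, then diluted in medium to 2 ×10⁴ cells/mL. Plates were incubated overnight at 35 °C in humid air, agitated, and read visually and at 450 nm.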

Candida albicans [3] = experiment: Antimicrobial activity against Candida albicans ATCC 10231 by broth microdilution method; outline: as §2
Pichia kudriavzevii [4] = experiment: Antimicrobial activity against Candida krusei after 72 hrs by broth microdilution method; outline: as §1
Nakaseomyces glabratus [5] = experiment: Antimicrobial activity against Candida glabrata after 72 hrs by broth microdilution method; outline: as §1
Nakaseomyces glabratus [6] = experiment: Antimicrobial activity against Candida glabrata by broth microdilution method; outline: as §2
Candida parapsilosis [7] = experiment: Antimicrobial activity against Candida parapsilosis by broth microdilution method; conditions: Lodderomyces parapsilosis; outline: as §2
Candida albicans [8] = experiment: Antimicrobial activity against Candida albicans ATCC 10231 after 72 hrs by broth microdilution method; conditions: ATCC 10231, 72 h; outline: as §1

Row | Compound | MIC (Pichia kudriavzevii [2]) | MIC (Candida albicans [3]) | MIC (Nakaseomyces glabratus [6]) | MIC (Candida parapsilosis [7]) | MFC (Candida parapsilosis [1]) | MFC (Pichia kudriavzevii [4]) | MFC (Nakaseomyces glabratus [5]) | MFC (Candida albicans [8])
1 | CCOC(=O)c1cc(-c2ccc(C)cc2)[nH]c1NNC(=O)C(C)C | 25 µg/mL (≈ 75.9 µM) | 6.25 µg/mL (≈ 19 µM) | > 100 µg/mL | 25 µg/mL (≈ 75.9 µM) | > 100 µg/mL | 100 µg/mL (≈ 304 µM) | > 100 µg/mL | 12.5 µg/mL (≈ 37.9 µM)
2 | CCOC(=O)c1cc(-c2ccc(OC)cc2)[nH]c1NNC(=O)C(C)C | 12.5 µg/mL (≈ 36.2 µM) | 6.25 µg/mL (≈ 18.1 µM) | > 100 µg/mL | 6.25 µg/mL (≈ 18.1 µM) | > 100 µg/mL | > 100 µg/mL | > 100 µg/mL | 12.5 µg/mL (≈ 36.2 µM)
3 | CCOC(=O)c1cc(-c2ccc(Cl)cc2)[nH]c1NNC(C)=O | 25 µg/mL (≈ 77.7 µM) | > 100 µg/mL | > 100 µg/mL | 12.5 µg/mL (≈ 38.8 µM) | 25 µg/mL (≈ 77.7 µM) | 50 µg/mL (≈ 155 µM) | > 100 µg/mL | > 100 µg/mL
4 | CCOC(=O)c1cc(-c2ccc(C)cc2)[nH]c1NNC(=O)Cc1ccc(OC)cc1 | 100 µg/mL (≈ 245 µM) | > 100 µg/mL | > 100 µg/mL | 100 µg/mL (≈ 245 µM) | > 100 µg/mL | > 100 µg/mL | > 100 µg/mL | > 100 µg/mL
5 | CCOC(=O)c1cc(-c2ccc(Cl)cc2)[nH]c1NNC(=O)Cc1ccc(OC)cc1 | > 100 µg/mL | > 100 µg/mL | > 100 µg/mL | > 100 µg/mL | > 100 µg/mL | > 100 µg/mL | > 100 µg/mL | > 100 µg/mL
6 | CCOC(=O)c1cc(-c2ccc(OC)cc2)[nH]c1NNC(C)=O | 12.5 µg/mL (≈ 39.4 µM) | 3.12 µg/mL (≈ 9.83 µM) | 6.25 µg/mL (≈ 19.7 µM) | 50 µg/mL (≈ 158 µM) | 50 µg/mL (≈ 158 µM) | 25 µg/mL (≈ 78.8 µM) | 12.5 µg/mL (≈ 39.4 µM) | 3.12 µg/mL (≈ 9.83 µM)
7 | CCOC(=O)c1cc(-c2ccc(Cl)cc2)[nH]c1NNC(=O)C(C)C | > 100 µg/mL | > 100 µg/mL | > 100 µg/mL | > 100 µg/mL | > 100 µg/mL | > 100 µg/mL | > 100 µg/mL | > 100 µg/mL

Continued, in another order:

Row | MIC (Pichia kudriavzevii [2]) | MIC (Candida albicans [3]) | MIC (Nakaseomyces glabratus [6]) | MIC (Candida parapsilosis [7]) | Compound | MFC (Candida parapsilosis [1]) | MFC (Pichia kudriavzevii [4]) | MFC (Nakaseomyces glabratus [5]) | MFC (Candida albicans [8])
8 | 12.5 µg/mL (≈ 36 µM) | 3.12 µg/mL (≈ 8.98 µM) | 6.25 µg/mL (≈ 18 µM) | 6.25 µg/mL (≈ 18 µM) | CCOC(=O)NNc1[nH]c(-c2ccc(OC)cc2)cc1C(=O)OCC | 25 µg/mL (≈ 72 µM) | 100 µg/mL (≈ 288 µM) | 25 µg/mL (≈ 72 µM) | 3.12 µg/mL (≈ 8.98 µM)
9 | > 100 µg/mL | > 100 µg/mL | 6.25 µg/mL (≈ 19.8 µM) | 25 µg/mL (≈ 79.3 µM) | CCOC(=O)c1cc(-c2ccccc2)[nH]c1NNC(=O)C(C)C | 100 µg/mL (≈ 317 µM) | > 100 µg/mL | 12.5 µg/mL (≈ 39.6 µM) | > 100 µg/mL
10 | 50 µg/mL (≈ 168 µM) | 3.12 µg/mL (≈ 10.5 µM) | 50 µg/mL (≈ 168 µM) | 25 µg/mL (≈ 83.8 µM) | COc1ccc(-c2cc(C#N)c(NNC(=O)C(C)C)[nH]2)cc1 | > 100 µg/mL | > 100 µg/mL | > 100 µg/mL | 3.12 µg/mL (≈ 10.5 µM)
11 | 6.25 µg/mL (≈ 23.1 µM) | 6.25 µg/mL (≈ 23.1 µM) | 25 µg/mL (≈ 92.5 µM) | 6.25 µg/mL (≈ 23.1 µM) | COCC(=O)NNc1[nH]c(-c2ccccc2)cc1C#N | 6.25 µg/mL (≈ 23.1 µM) | 25 µg/mL (≈ 92.5 µM) | 50 µg/mL (≈ 185 µM) | 6.25 µg/mL (≈ 23.1 µM)
12 | 1.56 µg/mL (≈ 6.13 µM) | 3.12 µg/mL (≈ 12.3 µM) | 3.12 µg/mL (≈ 12.3 µM) | 3.12 µg/mL (≈ 12.3 µM) | CCC(=O)NNc1[nH]c(-c2ccccc2)cc1C#N | 12.5 µg/mL (≈ 49.2 µM) | 12.5 µg/mL (≈ 49.2 µM) | 12.5 µg/mL (≈ 49.2 µM) | 6.25 µg/mL (≈ 24.6 µM)
13 | > 100 µg/mL | 12.5 µg/mL (≈ 39.6 µM) | > 100 µg/mL | 100 µg/mL (≈ 317 µM) | CCCC(=O)NNc1[nH]c(-c2ccccc2)cc1C(=O)OCC | > 100 µg/mL | > 100 µg/mL | > 100 µg/mL | 12.5 µg/mL (≈ 39.6 µM)
14 | 3.12 µg/mL (≈ 11.5 µM) | 3.12 µg/mL (≈ 11.5 µM) | 3.12 µg/mL (≈ 11.5 µM) | 6.25 µg/mL (≈ 23.1 µM) | CCOC(=O)NNc1[nH]c(-c2ccccc2)cc1C#N | 12.5 µg/mL (≈ 46.2 µM) | 6.25 µg/mL (≈ 23.1 µM) | 6.25 µg/mL (≈ 23.1 µM) | 3.12 µg/mL (≈ 11.5 µM)
